Screening data as filed in PubChem.
A selection: hits, their analogues and other compounds. The true share with any hit is near 2.2%.
APJ agonist = APJ receptor agonism. hit rate 0.11% among 330,000. P35414. AID 2520. activation, % at 20 µM. CHO-K1 APJ PathHunter beta-arrestin, luminescence; 0% DMSO wells, 100% apelin;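 active means activation more than six SD over the plate average, tested at 20 µM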;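 further: 0% = DMSO alone and 100% = apelin-13 at 10 nM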
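Material: engineered CHO-K1 APJ arrestin reporter cells; amount: 1000 CHO-K1 reporter cells seeded per well; incubation: compound stimulation 90 min at 25 °C, detection 60 min; signal: luminescent beta-gal fragment complementation, chemiluminescent substrate; read-out basis: APJ agonist activity; controls: DMSO-only wells as negative, 10 nM Apelin-13 as positive control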
CXCR6 block = inhibitors of human CXCR6 receptor; CHO-K1 PathHunter CXCR6 beta-arrestin, luminescence; O00574; hit rate 0.36% among 360,000; inhibition, % at 20 µM; in the data active means inhibition above about 34%, passing the limit was not always enough;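 further: antagonist mode with CXCL16 agonist at 10 nM final; 0% = 10 nM CXCL16 with DMSO and 100% = unstimulated wells without agonist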
APJ antagonist = antagonists of human APJ apelin receptor | P35414 | hit rate 0.32% among 330,000 | inhibition, % at 20 µM | AID 2521 | CHO-K1 APJ beta-arrestin complementation, luminescence;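 active means inhibition above about 40% at 20 µM, limit read from the data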;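 further: cells challenged with 10 nM apelin-13 agonist together with compound; plate controls were apelin-13 plus DMSO wells for no effect and DMSO wells lacking apelin-13 for full effect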
CCR6 antag = antagonists of human CCR6 receptor. P51684. CHO-K1 CCR6 PathHunter beta-arrestin, luminescence, CCL20-stimulated. inhibition, % at 20 µM. hit rate 0.49% among 340,000. AID 493098;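 active means compounds whose inhibition of the agonist-driven luminescence signal at 20 µM reaches about 50%, limit read from the data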;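 further: cells stimulated with CCL20 at 14 nM final; plate controls were DMSO with CCL20 for no effect and DMSO without agonist for full effect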
EBI2 block = EBI2 (human) antagonism | P32249 | hit rate 0.81% among 360,000 | EBI2 beta-arrestin recruitment, luminescence, 7a,25-OHC stimulated | AID 651636 | inhibition, % at 5 µM; in the data active means inhibition above about 38%;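 further: enzyme fragment complementation signal reports receptor beta-arrestin coupling in cells; 0% = agonist plus DMSO wells and 100% = wells without agonist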
HTR2A ag = activates the mouse 5-HT2A serotonin receptor. P35363. CHO-K1 mHTR2A beta-arrestin complementation, luminescence; percent of 30 µM serotonin response. activation, % at 7.6 µM. hit rate 0.66% among 360,000;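 active means activation above a run cutoff, the mean activation of all tested compounds plus 3 SD, cut at about 14% in these data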;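 further: 0% = plate median of compound wells and 100% = 30 µM serotonin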
MOR ag counter = OPRM1 agonism in mouse HTR2A counterscreen | activation, % at 9.3 µM | hit rate 5.3% among 2,300 | U2OS OPRM1 beta-arrestin PathHunter, luminescence; DMSO 0%, DAMGO 9.3 µM 100% | shares compounds with HTR2A ag;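 active means mean activation above the mean of DMSO-only wells plus 3 SD, cut at about 0.5% in these data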
Target sequence (P35372 whole entry, looked up): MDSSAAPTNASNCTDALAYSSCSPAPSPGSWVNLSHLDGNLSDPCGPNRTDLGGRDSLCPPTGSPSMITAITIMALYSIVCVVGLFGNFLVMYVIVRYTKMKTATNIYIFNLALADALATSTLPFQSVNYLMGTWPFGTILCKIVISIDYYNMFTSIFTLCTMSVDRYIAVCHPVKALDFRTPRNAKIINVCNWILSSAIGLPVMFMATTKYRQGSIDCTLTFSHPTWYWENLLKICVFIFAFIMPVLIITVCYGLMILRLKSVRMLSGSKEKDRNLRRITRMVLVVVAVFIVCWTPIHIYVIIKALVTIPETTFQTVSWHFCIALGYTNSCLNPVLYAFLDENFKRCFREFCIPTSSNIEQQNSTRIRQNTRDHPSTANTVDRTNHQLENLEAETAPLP
m5-HT2A ag conf = mouse HTR2A agonism confirmed; AID 624381; activation, % at 7.6 µM; shares compounds with HTR2A ag; hit rate 19% among 2,300; CHO-K1 PathHunter beta-arrestin recruitment, luminescence; DMSO 0%, 30 µM serotonin 100%;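 active means mean activation across triplicates above the hit threshold derived in the original primary screen, cut at about 15% in these data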
Numbers without * were called inactive; · = not tested or not shown.

SMILES	APJ agonist	CXCR6 block	APJ antagonist	CCR6 antag	EBI2 block	HTR2A ag	MOR ag counter	m5-HT2A ag conf
Cc1cccc(S(=O)(=O)NCCc2cn3ccccc3n2)c1	-3	1	10	6	-4	2	·	·
CCO[C@@H]1OC(C(=O)N2CCN(Cc3ccc4c(c3)OCO4)CC2)=C[C@H](c2ccc(C(F)(F)F)cc2)[C@H]1CCCO	-7	26	-46	38	17	-2	·	·
O=C(CSc1n[nH]c(=O)n1C1CC1)NCc1ccccc1	-1	2	-4	0	1	15*	-1	-3
COc1cc(C(=O)NC2CC2)cc(OC)c1OC	·	9	·	·	-2	-5	·	·
O=C(NCC(c1ccco1)N1CCN(c2ccccc2F)CC1)C1CCCCC1 (stereo not given)	-8	0	25	7	-1	17*	0	48*
CC(C)(C)c1ccc(O)c(N=Cc2cc(Br)ccc2O)c1	1	-4	4	9	-3	49*	0	2
O=C(c1ccco1)N1CCN(Cc2ccccc2Br)CC1	-7	6	7	-9	-13	16*	-1	64*
COc1cc(CN(C)C)cc(C=O)c1O	12	1	-31	-11	9	-1	·	·
Cc1ccc(C(=O)NCC(=O)N(C)Cc2ccccc2C)s1	·	4	·	·	0	19*	-1	-3
COCCNC(=O)C1(C)CCCN(Cc2cc3ccccc3o2)C1 (stereo not given)	·	-4	·	·	-3	1	·	·
Cc1ccc(/C(=N\S(=O)(=O)c2ccc(Br)cc2)Nc2ccccc2C)cc1	-2	0	8	19	3	15*	0	9
Cc1noc(C)c1S(=O)(=O)NCc1ccc2c(c1)OCO2	5	6	1	-1	-1	32*	-1	-5
Cc1noc(C)c1-c1ccc(C(=O)NCCC(F)(F)F)c2occc12	·	-7	·	·	-19	0	·	·
COc1cc(-c2cnc3c(NC=O)cc(-c4ccc(S(C)(=O)=O)cc4)cn23)cc(OC)c1OC	·	8	·	·	3	6	·	·
COCCN(Cc1ccccc1)C(=O)c1cc(-c2ccc(OC)c(OC)c2)nc2ccccc12	-2	8	4	21	-17	17*	-1	-1
COc1cc(/C=C/C(=O)OCC(=O)Nc2ccc3[nH]c(=O)[nH]c3c2)ccc1OC(F)F	·	0	·	·	2	0	·	·
CCC(=O)c1ccc(OCC(O)CN2CCN(c3ccccn3)CC2)cc1 (stereo not given)	2	4	8	7	5	29*	0	100*
CC(=O)Oc1ccc(Cn2c(C)c(C(=O)NC3CC3)sc2=O)cc1	·	1	·	·	-3	2	·	·
CCN(CC(=O)Nc1ccccc1C(F)(F)F)C(=O)CN1C(=O)NC2(CCCCC2)C1=O	-4	-7	-21	-3	5	17*	-1	-4
CCN(CC)CCn1c(NC(=O)c2ccc(C)cc2)nc2ccccc21	-2	27	21	39	6	25*	·	8
CCN(CC)c1ccc(/C=C(\C#N)C(N)=O)cc1	·	-1	·	15	0	4	·	·
Cc1nc(N(C)C2CCCCC2)c2nnn(Cc3ccc(F)cc3)c2n1	·	-3	·	·	8	-4	·	·
CCNC(=O)C[C@@H]1CC[C@@H]2NC[C@@H](O)COC[C@H]2O1	·	·	·	·	-13	3	·	·
CCOC(=O)[C@]12CCC=C1N(Cc1cccc3ccccc13)C(=O)[C@H](CC(=O)NCCCOC)C2	·	-1	·	·	-4	-1	·	·
CC(=O)Nc1cc(NC(C)=O)cc(C(=O)OCC(=O)c2ccc3c(c2)NC(=O)CO3)c1	5	5	-5	13	-9	20*	-1	-4
SMILES	APJ agonist	CXCR6 block	APJ antagonist	CCR6 antag	EBI2 block	HTR2A ag	MOR ag counter	m5-HT2A ag conf
Clc1ccccc1Nc1nc(NCC2CC2)nc2ccsc12	·	-5	·	·	-14	-9	·	·
CC(C)c1nc(SCC(=O)NCC2CCCO2)c2c(=O)n(C)c(=O)n(C)c2n1 (stereo not given)	3	-2	6	11	-12	28*	-1	-4
CC(C)CCNC(=O)CCn1c(=S)oc2ccccc21	1	5	0	13	-6	19*	-1	-3
Cc1ccc(-c2nn(-c3ccccc3)cc2CO)o1	-1	-13	15	-8	-4	15*	-1	-3
Cc1ccc2c(C)c(C(=O)Nc3c(C)n(C)n(-c4ccccc4)c3=O)oc2c1C	-4	-5	7	-2	-8	17*	0	40*
O=C(C1CCC1)N1CCc2cc(S(=O)(=O)NCCN3CCN(c4ccccc4F)CC3)ccc21	-5	-7	4	18	0	15*	0	54*
O=C(Cc1ccccc1)OCC(=O)c1cccc([N+](=O)[O-])c1	-8	25	-7	34	10	-2	·	·
N#CC1=C(Nc2ccccc2Cl)SC2(CCCC2)NC1=O	·	3	·	·	0	-2	·	·
Oc1ccc(C[C@H]2CNC(=S)N2C[C@H]2CCCN2C[C@H](Cc2ccccc2)N2C[C@H](Cc3ccc(O)cc3)N(CCc3ccccc3)C2=S)cc1	·	-2	·	·	16	2	·	·
COCCN1C(=O)CCC1(C)C(=O)Nc1ccc2c(c1)OCCO2 (stereo not given)	·	-10	·	·	-12	2	·	·
O=C(COc1ccc2ccccc2c1Br)N1CCCC1	0	3	-24	-12	2	-3	·	·
CCCCC(=O)Nc1cc2nn(-c3ccc(OC)cc3)nc2cc1C	10	0	-19	0	5	15*	0	-2
O=C(c1ccco1)N1CCN(CC2CC3C=CC2C3)CC1 (stereo not given)	1	1	6	1	-7	21*	-1	76*
CC1CC(C)CN(CCOc2cccc(Cl)c2Cl)C1 (stereo not given)	-3	-15	-2	3	-14	30*	0	78*
CC12CCC(C(=O)N(CCCCN3CCN(c4ccccn4)CC3)C1=O)C2(C)C (stereo not given)	-1	2	19	-12	0	28*	-1	90*
